“And” between values parts separate entries of the source, which are not always exact repeats. Equal values may be shown once. Read-outs that look alike come from different tables or passages of the source. Marks after values point to notes of the source that are not given here. Blank lines part the entries; values can stand above or below the compound they belong to.
Assays:
[1] = test system: RAW 264.7 macrophages; type: cell-based; details: Mus musculus; for inhibition at 25 µM: RAW264.7, read-out: AA Release Inhibition (%); for IC50: RAW264.7, read-out: IC50 for the inhibition of arachidonic acid release, RAW 264.7 cells stimulated with Kdo2-Lipid A, concentration for half maximal inhibition of the maximum inhibition observed
Outline: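 Mouse RAW 264.7 macrophages were grown in DMEM with 10% FBS, 2 mM glutamine, penicillin/streptomycin and non-essential amino acids at 37 °C in 5% CO2. Cells were seeded at 2 × 10^6 per well and left to adhere overnight. Test compound (25 μM) was added 30 min before Kdo2-Lipid A, and supernatants were collected 1 h later. AA was extracted, quantified by HPLC-MS and normalized to cell number by DNA quantitation.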

[2] = target: T1, GIVA cPLA2 (Homo sapiens, UniProt P47712); experiment: In vitro GIVA cPLA2 inhibition, mixed micellar modified Dole assay; type: biochemical; details: mole fraction of inhibitor in total substrate interface required to inhibit the enzyme by 50%; mixed micelles
T1 sequence (P47712 1-749): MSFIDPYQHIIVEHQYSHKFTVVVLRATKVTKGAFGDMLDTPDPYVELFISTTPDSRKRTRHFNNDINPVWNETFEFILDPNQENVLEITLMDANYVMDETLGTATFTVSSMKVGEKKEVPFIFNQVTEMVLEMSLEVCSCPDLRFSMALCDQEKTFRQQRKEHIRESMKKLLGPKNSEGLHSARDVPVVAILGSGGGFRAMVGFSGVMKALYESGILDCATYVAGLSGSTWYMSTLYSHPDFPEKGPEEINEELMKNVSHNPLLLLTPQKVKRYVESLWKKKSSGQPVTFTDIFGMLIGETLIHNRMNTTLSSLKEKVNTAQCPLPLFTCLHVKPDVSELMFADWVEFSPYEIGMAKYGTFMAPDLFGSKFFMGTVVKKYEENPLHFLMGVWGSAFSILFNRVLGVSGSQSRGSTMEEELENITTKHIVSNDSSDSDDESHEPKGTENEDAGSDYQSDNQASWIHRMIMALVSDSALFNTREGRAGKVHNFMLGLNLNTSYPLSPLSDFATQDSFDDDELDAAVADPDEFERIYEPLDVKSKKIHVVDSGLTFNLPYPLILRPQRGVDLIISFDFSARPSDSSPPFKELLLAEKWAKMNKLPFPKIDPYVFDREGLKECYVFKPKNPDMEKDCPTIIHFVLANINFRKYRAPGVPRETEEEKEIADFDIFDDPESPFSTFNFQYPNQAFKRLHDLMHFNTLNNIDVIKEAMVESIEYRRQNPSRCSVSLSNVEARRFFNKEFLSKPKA

[3] = target: T2, GVIA iPLA2 (Homo sapiens, UniProt O60733); details: reference 2-oxoamide inhibitors; ref [15]; cited from earlier work
T2 sequence (O60733 1-806): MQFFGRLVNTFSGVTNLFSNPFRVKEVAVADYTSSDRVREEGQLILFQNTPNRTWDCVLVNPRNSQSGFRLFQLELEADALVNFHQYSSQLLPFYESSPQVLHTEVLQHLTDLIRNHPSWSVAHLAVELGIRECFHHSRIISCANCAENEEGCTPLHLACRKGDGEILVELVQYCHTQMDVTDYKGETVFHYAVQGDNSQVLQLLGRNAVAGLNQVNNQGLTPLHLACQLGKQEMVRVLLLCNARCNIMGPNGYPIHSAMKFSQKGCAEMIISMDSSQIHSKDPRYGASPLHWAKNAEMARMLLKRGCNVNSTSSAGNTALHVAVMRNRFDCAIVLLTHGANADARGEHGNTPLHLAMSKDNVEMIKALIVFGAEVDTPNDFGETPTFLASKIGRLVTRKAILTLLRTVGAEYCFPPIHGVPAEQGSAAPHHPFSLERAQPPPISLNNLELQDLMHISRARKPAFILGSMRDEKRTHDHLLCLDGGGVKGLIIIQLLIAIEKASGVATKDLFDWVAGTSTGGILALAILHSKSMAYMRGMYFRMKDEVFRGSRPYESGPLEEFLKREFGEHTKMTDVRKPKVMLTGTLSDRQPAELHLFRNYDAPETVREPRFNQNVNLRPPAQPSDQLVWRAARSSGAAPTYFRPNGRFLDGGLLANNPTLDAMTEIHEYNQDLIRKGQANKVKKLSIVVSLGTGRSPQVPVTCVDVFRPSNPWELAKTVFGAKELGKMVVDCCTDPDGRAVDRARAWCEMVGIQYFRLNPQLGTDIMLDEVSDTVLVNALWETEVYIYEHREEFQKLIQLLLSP

[4] = target: T1, GIVA cPLA2; details: reference 2-oxoamide inhibitors; ref [15]; cited from earlier work

Structure (SMILES): CCCCCCCCCCC(=O)C(=O)N[C@@H](CCCC)C(=O)O [Compound 21]
inhibition at 25 µM [1]: 27 ± 6%

Structure (SMILES): CCCCCCCCCCCCCCC(=O)C(=O)N[C@H](/C=C/C(=O)OCC)CCCC [Compound 33]
inhibition at 25 µM [1]: 16 ± 6%

IC50 [1]: ~25 µM
Structure (SMILES): CCCCCCCCCCCCCCC(=O)C(=O)NCCCC(=O)O [Compound 19]
inhibition at 25 µM [1]: 52 ± 5%

IC50 [1]: 7 µM
Structure (SMILES): CCCCCCCCCCCCCCC(=O)C(=O)N[C@@H](CCCC)CCCC(=O)O [Compound 35]
inhibition at 25 µM [1]: 59 ± 4%

Structure (SMILES): CCCCCCCCCCCCCCC(=O)C(=O)N[C@H](C(=O)NCC(=O)OC(C)(C)C)C(C)C [Compound 8b, (S)-tert-Butyl 2-(3-methyl-2-(2-oxohexadecanamido)butanamido)acetate]
GIVA cPLA2 XI(50) [2]: 0.028 ± 0.015 mole fraction

Structure (SMILES): CCCCCCCCCCCCCCC(=O)C(=O)N[C@@H](CCCC)C(=O)NCC(=O)OC [Compound 4a, (S)-Methyl 2-(2-(2-oxohexadecanamido)hexanamido)acetate]
GIVA cPLA2 XI(50) [2]: 0.021 ± 0.009 mole fraction

Structure (SMILES): CCCCCCCCCCCCCCC(=O)C(=O)N[C@@H](CCCC)CCC(=O)O [Compound 26]
inhibition at 25 µM [1]: 79 ± 0.5%

Structure (SMILES): CCCCCCCCCCCCCCC(=O)C(=O)NCC(=O)OC [Compound 37]
inhibition at 25 µM [1]: 30 ± 2%

Structure (SMILES): CCCCCCCCCCCCCCC(=O)C(=O)N[C@H](/C=C/C=C/C(=O)O)CCCC [Compound 28]
inhibition at 25 µM [1]: 6 ± 10%

IC50 [1]: 10 µM
Structure (SMILES): CCCCCCCCCCC(=O)C(=O)N[C@@H](CCCC)CCC(=O)O [Compound 20]
inhibition at 25 µM [1]: 56 ± 6%

GIVA cPLA2 XI(50) [2]: 0.035 ± 0.014 mole fraction
Structure (SMILES): CCCCCCCCCCCCCCC(=O)C(=O)N[C@@H](CCCC)C(=O)NCC(=O)O [Compound 9a, (S)-2-(2-(2-Oxohexadecanamido)hexanamido)acetic acid]

GIVA cPLA2 XI(50) [2]: 0.061 ± 0.017 mole fraction
Structure (SMILES): CCCCCCCCCCCCCCC(=O)C(=O)N[C@H](C(=O)NCC(=O)O)C(C)C [Compound 9b, (S)-2-(3-Methyl-2-(2-oxohexadecanamido)butanamido)acetic acid]

Structure (SMILES): CCCCCCCCCCCCCCC(=O)C(=O)NCCCC(=O)COCC [AX048]
GVIA iPLA2 XI(50) [3]: 0.027 ± 0.009 ^b mole fraction
GIVA cPLA2 XI(50) [4]: 0.022 ± 0.009 ^b mole fraction

Structure (SMILES): CCCCCCCCCCCCCCC(=O)C(=O)NCCCC(=O)CO [AX006]
GIVA cPLA2 XI(50) [4]: 0.024 mole fraction and 0.024 ± 0.015 ^b mole fraction

Structure (SMILES): CCCCCCCCCCCCCCC(=O)C(=O)N[C@H](CCC(=O)O)CC(C)C [Compound 25]
inhibition at 25 µM [1]: 62 ± 5%

Structure (SMILES): CCCCCCCCCCCCCCC(=O)C(=O)NCCCCC(=O)OC(C)(C)C [Compound 34]
inhibition at 25 µM [1]: 11 ± 6%

IC50 [1]: ~2 µM
Structure (SMILES): CCCCCCCCCCCCCCC(=O)C(=O)N[C@@H](CCCC)COCC(=O)O [Compound 18, (S)-2-(2-(2-oxohexadecanamido)hexyloxy)acetic acid]
GIVA cPLA2 XI(50) [2]: 0.017 mole fraction and 0.017 ± 0.002 mole fraction

IC50 [1]: ~25 µM
Structure (SMILES): CCCCCCCCCCCCCCC(=O)C(=O)N[C@H](/C=C/C(=O)O)CCCC [Compound 30]
inhibition at 25 µM [1]: 74 ± 8%
